NR2E3 ag-1: agonists of human nuclear receptor NR2E3 | Q9Y5X4 | 0.12% of 320,000 active | inhibition of corepressor binding, % at 4.78 µM | GST-NR2E3/biotin-RetCOR TR-FRET, 1536-well;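 active = percent inhibition above the cutoff of mean plus 3 SD of all tested compounds, set per screening campaign, cut at about 20% in these data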
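Test system: GST-NR2E3 and biotin-RetCOR proteins | Quantity: 1.35 nM GST-tagged NR2E3 final | Medium: Tris pH 7.5 | Also added: 7 nM biotin-RetCOR | Dosing: Compound at 4.8 µM, single dose | Timing: 5 h at 4 °C | Detection: Time-resolved FRET | Read-out basis: Percent inhibition | Benchmarks: Biotin wells as high control, 0.6% DMSO wells as low control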
NR2E3 ag-2: agonists of human NR2E3 nuclear receptor | 0.35% of 360,000 active | Q9Y5X4 | inhibition of corepressor binding, % at 3.98 µM | AID 602229 | CHO-S Gal4-NCOR/VP16-NR2E3 two-hybrid, luciferase;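 active = inhibition above the mean of all tested compounds plus 3 SD, cut at about 70% in these data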;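 note: higher means lower luciferase signal from less NR2E3 corepressor binding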
PG9 binder: binds the HIV-1 gp120 antibody PG9. TR-FRET gp120-PG9 antibody binding. inhibition, % at 6.7 µM. 0.43% of 360,000 active; in the data active = inhibition above about 8.5%
Neddylation inh: inhibitors of human cullin neddylation. 0.58% of 360,000 active. TR-FRET cullin neddylation, biochemical. calls only at 25 µM. P61081+Q13564. AID 651699; in the data active = inhibition above about 36%
Rev-erbA mod: modulators of human Rev-erb alpha DNA binding; activity, % at 10 µM; 0.79% of 370,000 active; P20393; Rev-erbα–FITC-DNA binding, fluorescence polarization, 90 min; AID 1259318;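 active = activity above about 14%, limit read from the data; passing the limit was not always enough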
Target sequence (P20393 whole entry, looked up): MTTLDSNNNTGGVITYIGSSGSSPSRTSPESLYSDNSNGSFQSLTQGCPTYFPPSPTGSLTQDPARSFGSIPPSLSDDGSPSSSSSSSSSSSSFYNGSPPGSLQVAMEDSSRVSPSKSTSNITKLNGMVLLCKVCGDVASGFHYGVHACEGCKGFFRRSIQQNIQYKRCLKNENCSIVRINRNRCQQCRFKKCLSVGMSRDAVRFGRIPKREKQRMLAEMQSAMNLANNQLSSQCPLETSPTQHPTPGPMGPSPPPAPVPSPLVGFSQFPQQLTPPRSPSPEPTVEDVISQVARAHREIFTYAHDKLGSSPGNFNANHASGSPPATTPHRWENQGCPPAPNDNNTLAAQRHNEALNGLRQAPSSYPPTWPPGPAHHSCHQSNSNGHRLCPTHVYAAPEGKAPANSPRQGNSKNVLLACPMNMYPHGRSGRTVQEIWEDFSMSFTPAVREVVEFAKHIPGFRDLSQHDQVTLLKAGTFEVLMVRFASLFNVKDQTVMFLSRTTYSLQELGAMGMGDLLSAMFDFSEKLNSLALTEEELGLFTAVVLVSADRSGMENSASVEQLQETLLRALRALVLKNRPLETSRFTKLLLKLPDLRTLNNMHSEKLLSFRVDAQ
Rev-erbA confirm: confirmation of modulators of human Rev-erb alpha DNA binding; Rev-erb alpha FITC-DNA binding, fluorescence polarization, 90 min; shares compounds with Rev-erbA mod; activation, % at 25 µM; 61% of 3,000 active;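 active = activation at or above a set limit, or at least 3 SD above the negative control mean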
Numbers stand for hits. Sampled rows, rich in hits. Any-hit rate of the full collection: about 2%.

For COc1ccc(-c2csc3ncnc(N4CCN(S(=O)(=O)c5cccc(Br)c5)CC4)c23)cc1 the results were NR2E3 ag-1 inactive, NR2E3 ag-2 inactive, PG9 binder inactive, Neddylation inh inactive, Rev-erbA mod 16.2 and Rev-erbA confirm 18.0.
Screening COc1ccc(C(=O)CN2C(=O)NC3(CCCc4ccccc43)C2=O)c(OC)c1 (stereo not given) returned NR2E3 ag-1 inactive, NR2E3 ag-2 inactive, PG9 binder inactive, Neddylation inh inactive, Rev-erbA mod 23.0 and Rev-erbA confirm inactive.
O=C(NCCC(c1ccccc1)c1ccccc1)c1cnc2sccn2c1=O was read as NR2E3 ag-1 inactive, NR2E3 ag-2 inactive, PG9 binder inactive, Neddylation inh inactive, Rev-erbA mod 26 and Rev-erbA confirm inactive.
CC(C)(C)N(Cc1cn(Cc2ccccc2)nn1)S(=O)(=O)c1ccc(N2CCCCC2)cc1Br was read as Rev-erbA mod inactive.
For Cc1ccc2nc(NC(=O)c3cccs3)sc2c1 the results were NR2E3 ag-1 inactive, NR2E3 ag-2 inactive, PG9 binder inactive and Rev-erbA mod inactive.
For COC(=O)[C@]12C[C@H](CC(=O)N3CCSCC3)C(=O)N(Cc3cccc4ccccc34)C1=C[C@H](C(C)(C)C)O[C@@H]2C the results were Rev-erbA mod inactive.
For COCCC1CCCCN1Cc1cn(-c2ccccc2)nc1-c1ccc2c(c1)OCO2 (stereo not given) the results were NR2E3 ag-1 inactive, NR2E3 ag-2 inactive, PG9 binder inactive, Neddylation inh inactive and Rev-erbA mod inactive.
CCOC(=O)[C@]12CCCC=C1N(CCCOC)C(=O)[C@@H]2CC(=O)NCCCCc1ccccc1 was read as Rev-erbA mod inactive.
For CCCN(C(=O)c1ccco1)c1nnc(-c2cccc(C)c2)s1 the results were NR2E3 ag-1 inactive, NR2E3 ag-2 inactive, PG9 binder inactive, Neddylation inh inactive and Rev-erbA mod inactive.
`O=C1CCN(CCCc2ccccc2)CCN1[C@H](CO)Cc1ccccc1` gave NR2E3 ag-1 inactive, NR2E3 ag-2 inactive, PG9 binder inactive, Neddylation inh inactive and Rev-erbA mod inactive.
For CCOC(=O)[C@]12CCCC3=C1N(CCC3)C(=O)[C@@H](CC(=O)N1CCC(c3ccccc3)CC1)C2 the results were Rev-erbA mod inactive.
`CC/C(=N\Nc1ccccc1[N+](=O)[O-])c1ccc(O)cc1` gave NR2E3 ag-1 inactive, NR2E3 ag-2 inactive, PG9 binder inactive, Neddylation inh inactive, Rev-erbA mod 14.7 and Rev-erbA confirm inactive.
COc1ccc(-c2cc(-c3cccs3)c(C#N)c(SCC(=O)NCc3ccccc3OC)n2)cc1 was read as NR2E3 ag-1 inactive, NR2E3 ag-2 inactive, PG9 binder inactive, Neddylation inh inactive, Rev-erbA mod 46 and Rev-erbA confirm 26.
For O=C(Cc1coc2cc(O)ccc12)N1CCN(S(=O)(=O)c2ccc(Br)cc2)CC1 the results were NR2E3 ag-2 inactive, PG9 binder inactive, Neddylation inh inactive and Rev-erbA mod inactive.
COc1ccc2oc(C(=O)OCC(=O)N3CC(C)OC(C)C3)c(C)c2c1 (stereo not given) was read as NR2E3 ag-1 inactive, NR2E3 ag-2 inactive, PG9 binder inactive and Rev-erbA mod inactive.
Screening O=C(Nc1ccc(Br)cc1)c1ccc2ncsc2c1 returned NR2E3 ag-1 inactive, NR2E3 ag-2 inactive, PG9 binder inactive, Neddylation inh inactive and Rev-erbA mod inactive.
For CCOc1ccccc1NC(=O)CSc1nc2nc(-c3cccs3)cc(C(F)(F)F)c2c(=O)[nH]1 the results were NR2E3 ag-1 inactive, NR2E3 ag-2 inactive, PG9 binder inactive, Neddylation inh inactive and Rev-erbA mod inactive.
For O=C(COc1ccc(Cl)cc1)Nc1cccc(-c2ccc(N3CCOCC3)nn2)c1 the results were NR2E3 ag-1 inactive, NR2E3 ag-2 inactive, PG9 binder inactive, Neddylation inh inactive, Rev-erbA mod 19.6 and Rev-erbA confirm inactive.
`O=C(C1CCCN(S(=O)(=O)c2ccc([N+](=O)[O-])cc2)C1)N1CCN(Cc2ccccc2)CC1` (stereo not given) gave Rev-erbA mod inactive.
For Cc1nc(C)c(-c2ccc(SCC(=O)Nc3cccc(Cl)c3C)nn2)s1 the results were NR2E3 ag-1 inactive, NR2E3 ag-2 inactive, PG9 binder inactive, Neddylation inh inactive, Rev-erbA mod 16.5 and Rev-erbA confirm inactive.

Source: PubChem
